Exocytosis inh = blocks lytic granule exocytosis | TALL-104 LAMP-1 surface exposure, flow cytometry; cells stimulated with thapsigargin and PMA | inhibition, % at 10 µM | actives 0.66% (n = 360,000);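 active means inhibition above about 55%, limit read from the data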
Mdm2-MdmX inh = inhibitors of human Mdm2/MdmX interaction; SaOS-2 split-luciferase Mdm2/MdmX complementation, luminescence; O15151+Q00987; actives 3% (n = 330,000); inhibition, % at 8 µM;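 active means inhibition of at least 50% at 8 µM in the primary screen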
ABHD5 PLIN5 PPI = blocks binding of human ABHD5 to perilipin-5; Q00G26+Q8WTS1; Split G. princeps luciferase complementation, luminescence, 4 h; inhibition, % at 4 µM; actives 0.78% (n = 360,000); AID 602281;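 active means inhibition above the mean inhibition across every tested compound plus 3 SD, cut at about 22% in these data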
Target sequence (Q00G26 whole entry, looked up): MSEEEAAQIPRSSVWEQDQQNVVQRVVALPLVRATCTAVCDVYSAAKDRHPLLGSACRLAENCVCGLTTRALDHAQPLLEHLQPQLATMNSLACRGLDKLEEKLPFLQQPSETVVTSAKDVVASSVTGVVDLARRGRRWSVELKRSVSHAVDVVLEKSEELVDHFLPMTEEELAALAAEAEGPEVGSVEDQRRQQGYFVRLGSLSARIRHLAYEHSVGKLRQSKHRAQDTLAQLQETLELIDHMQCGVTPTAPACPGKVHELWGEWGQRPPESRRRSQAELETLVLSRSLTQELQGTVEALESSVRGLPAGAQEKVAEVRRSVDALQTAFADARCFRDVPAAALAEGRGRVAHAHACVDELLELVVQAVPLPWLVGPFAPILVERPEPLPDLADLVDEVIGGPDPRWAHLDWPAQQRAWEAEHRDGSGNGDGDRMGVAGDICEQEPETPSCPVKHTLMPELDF
Target sequence (Q8WTS1 whole entry, looked up): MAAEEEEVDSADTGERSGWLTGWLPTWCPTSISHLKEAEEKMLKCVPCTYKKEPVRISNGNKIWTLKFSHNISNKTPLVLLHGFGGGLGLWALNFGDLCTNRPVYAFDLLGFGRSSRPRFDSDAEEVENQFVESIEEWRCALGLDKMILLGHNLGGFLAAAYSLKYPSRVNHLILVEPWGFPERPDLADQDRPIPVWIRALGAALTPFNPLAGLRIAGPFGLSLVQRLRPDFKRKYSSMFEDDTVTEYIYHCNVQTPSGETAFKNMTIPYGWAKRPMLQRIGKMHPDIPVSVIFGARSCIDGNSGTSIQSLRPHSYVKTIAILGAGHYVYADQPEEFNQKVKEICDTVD
UPR CHOP act = activators of apoptotic arm of unfolded protein response (CHOP). activation, % at 10 µM. CHO-CHOP luciferase reporter, UPR activation, luminescence; percent of tunicamycin response over DMSO baseline. actives 0.34% (n = 330,000). AID 449763;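 active means at 10 µM dose, activation of 40% or more, normalized to positive control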
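measured by = luciferase luminescence | assay system = CHO-CHOP cells, stable luciferase reporter of PERK-eIF2a-CHOP signalling | amount = 500 reporter cells seeded per well | timing = 6 h compound exposure at 37 °C after overnight seeding | controls = positive tunicamycin 10 µg/mL, negative DMSO alone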
UPR XBP1 act = adaptive UPR (XBP1) activation | CHO-XBP1 luciferase reporter, IRE1-XBP1 UPR activation, luminescence; percent of tunicamycin response, DMSO as zero | activation, % at 20 µM | actives 0.33% (n = 330,000) | AID 463104;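 active means versus positive control, 20 µM dose yields 30% or more activation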
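Signal: luciferase luminescence; Assay system: CHO-XBP1 luciferase reporter cells; Amount: one thousand reporter cells per well; Dosing: 20 µM single concentration, DMSO 1%; Benchmarks: high control tunicamycin 10 µg/mL final, low control DMSO vehicle only; Schedule: 6 h compound exposure at 37 °C, 5% CO2; Evaluation: percent activation relative to tunicamycin reference.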
Mdm2 MdmX conf = confirmation of human Mdm2/MdmX interaction inhibitors. Mdm2-MdmX binding, luminescent assay. shares compounds with Mdm2-MdmX inh. actives 55% (n = 10,000). AID 489028. inhibition, % at 8 µM; in the data active means inhibition above about 40%
Full FLuc ctr = inhibits full-length luciferase, flagging false Mdm2/MdmX hits; shares compounds with Mdm2-MdmX inh; SaOS-2 full-length luciferase counterscreen, luminescence; inhibition, % at 8 µM; actives 77% (n = 6,200); AID 504607;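 active means mean inhibition at 8 µM reaching about 37%, which flags the compound as non-specific, limit read from the data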;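 further: p53-null SaOS-2 cells with luciferase driven by a doxycycline-inducible promoter; compound on cells about two nights before reading with doxycycline added after day one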
A number is an active result; . = inactive; / = not tested or not shown. Shown are actives, neighbours in structure and some others; about 4% of the full set was active somewhere.

SMILES	Exocytosis inh	Mdm2-MdmX inh	ABHD5 PLIN5 PPI	UPR CHOP act	UPR XBP1 act	Mdm2 MdmX conf	Full FLuc ctr
COc1ccc(C2/C=C\CN(S(=O)(=O)c3cccc4cccnc34)CC(=O)N2Cc2ccc(F)cc2)cc1 (stereo not given)	.	.	.	.	.	/	/
O=C(N[C@H]1C/C=C\C[C@@H](CC(=O)N(CCO)Cc2ccccc2)C(=O)N2CCC[C@@H]2COC1=O)OCC1c2ccccc2-c2ccccc21	.	.	.	.	.	/	/
CC(=O)N(CCC(Cc1ccccc1)c1ccco1)Cc1ccco1 (stereo not given)	.	.	.	.	.	/	/
NC(N)=Nc1nc(-c2ccccc2)c2ccccc2n1	.	62	.	.	.	.	/
COc1ccc(Cc2nnc(N/N=C/c3ccc(O)cc3O)[nH]c2=O)cc1OC	.	56	.	.	.	44	50
O=C1NC[C@H](c2ccccc2)OC(=O)[C@@H](Cc2ccc(F)cc2)C/C=C\C[C@H]1CC(=O)N(CCO)Cc1ccccc1	.	85.2	.	.	.	78.7	50.8
O=[N+]([O-])c1ccc(Oc2ccc(F)cc2)c2ccncc12	.	60	.	.	.	56	.
O=C1CN(C(=O)NCC(=O)N[C@H](C(=O)O)c2ccccc2)c2ccccc2N1	.	.	.	.	.	/	/
O=C(CC12CC3CC(CC(C3)C1)C2)NCO	.	.	.	.	.	/	/
CCOc1cc(C2Nc3cccc4cccc(c34)N2)ccc1O	.	.	.	.	.	/	/
COc1ccc(-n2nnnc2SCC(=O)Nc2cc(OC)c([N+](=O)[O-])cc2C)cc1	.	52	.	.	.	.	/
CC(C)C[C@H]1CN=C(Nc2ccccc2)N1CCCC1CCCCC1	.	50	.	.	.	.	/
COc1cc2c(C#CCO)c(-c3ccc(C#N)cc3)oc(=O)c2cc1OC	.	.	.	.	.	/	/
CCCCNS(=O)(=O)c1ccc2nc(SCC(=O)Nc3ccccc3Cl)[nH]c2c1	.	.	.	.	.	/	/
O=C(Nc1ccc(Cl)cc1)c1nc[nH]c1C(=O)NCCCNC(=O)c1[nH]cnc1C(=O)Nc1ccc(Cl)cc1	/	97.1	/	.	.	.	/
NC1=NC[C@H](CC2CCCCC2)N1CCc1cc(C(F)(F)F)cc(C(F)(F)F)c1	.	100.2	.	.	.	81.2	59.5
N#Cc1c(SCC(=O)Nc2ccc(Cl)cc2Cl)sc2c(O)cc(=O)[nH]c12	.	62.2	.	.	.	.	/
N/C(=N\c1nc2ccccc2o1)NC(=O)c1ccccc1F	.	.	.	.	.	/	/
CC12CCC(C(=O)NCc3ccccc3)(OC1=O)C2(C)C (stereo not given)	.	.	.	.	.	/	/
Cc1cc(=O)[nH]c(N/N=C/c2ccccn2)n1	.	80	.	.	.	78	59
Cc1ccc(NC(=O)Cn2c(O)c(N=NC(N)=S)c3ccccc32)cc1	.	51	.	.	60	.	65
C[C@]12c3[nH]c4ccc(Cl)cc4c3CCN1C(=O)[C@@H](CC(=O)NCC13CC4CC(CC(C4)C1)C3)C[C@@H]2C(=O)N1CCOCC1	.	66.0	.	.	.	.	/
COc1ccc(S(=O)(=O)NCc2cccnc2)cc1NC(=O)c1ccccc1	.	.	.	.	.	/	/
CN1C(=O)/C(=C/c2cn(CC(=O)N3CCCCC3)c3ccccc23)c2ccccc21	/	52.4	/	.	.	.	/
CCOC(=O)N1CCN(S(=O)(=O)c2ccc(C(=O)Nc3nc4ccc(F)cc4s3)cc2)CC1	.	55.0	.	.	.	.	/
SMILES	Exocytosis inh	Mdm2-MdmX inh	ABHD5 PLIN5 PPI	UPR CHOP act	UPR XBP1 act	Mdm2 MdmX conf	Full FLuc ctr
O=C(CCl)N(Cc1cc(=O)[nH]c2ccccc12)c1ccccc1	.	100	.	.	.	100	53
CC1CCCN(S(=O)(=O)c2ccc(C(=O)Nc3nnc(C4CC4)o3)cc2)C1 (stereo not given)	.	.	.	.	.	/	/
CC(=NCc1ccccc1)c1ccccc1O	.	/	.	/	/	/	/
C[C@@H]1COC(=O)[C@H](Cc2ccc(F)cc2)CC/C=C/C[C@@H](CC(=O)N[C@@H](CO)Cc2ccccc2)C(=O)N1	.	.	.	.	.	/	/
COC(=O)c1c(C)oc2ccc(N(C(=O)c3ccncc3)S(=O)(=O)c3ccc(C)cc3)cc12	.	55.6	.	.	.	51.8	85.5
Cc1ccc(C(=O)O/N=C/c2c(N3CCOCC3)n(C)c3ccccc23)cc1	.	51.4	.	.	.	40.5	.
COc1ccc(OC)c(NC(=O)CSc2nnnn2-c2ccc3c(c2)OCO3)c1	.	58	.	.	.	.	/
CCN(CC)C(=O)[C@H]1CC(CC(=O)NC/C=C(\C)CCC=C(C)C)C(=O)N2CCc3c([nH]c4ccc(OC)cc34)[C@]12C (stereo not given in full)	.	87	.	.	.	45	59
COc1cc(C(=S)N2CCOCC2)cc(OC)c1OC(=O)c1ccccc1Cl	.	/	.	/	/	/	/
Cc1c(C(=O)Nc2nonc2-c2ccc(F)cc2)oc2ccc(F)cc12	.	86	.	.	.	76	52
CC[C@@]1(C(=O)OC)N[C@H](CN(C)C(=O)Nc2ccc(C(F)(F)F)cc2)[C@@H]2C(=O)N(Cc3ccccc3)C(=O)[C@@H]21	.	84.2	.	.	.	81.4	.
CCOC(=O)c1c(NC(=O)/C=C/c2ccc(C)o2)sc(C)c1C	.	.	.	.	.	/	/
O=C(N/N=C/c1c(F)cccc1Cl)C(=O)N1CCCCCC1	.	56	.	.	.	.	/
O=C(NC1CC1)C1=C[C@H](c2csc3ccccc23)C[C@H](OCCCCO)O1	.	.	.	.	.	/	/
COC(=O)c1cc2sccc2n1CC(=O)N1CCCc2ccccc21	.	51.9	.	.	.	40.7	51.5
CCSc1nnc(NC(=O)NC(C)(C(F)(F)F)C(F)(F)F)s1	.	.	.	.	.	/	/
O=C(Nc1ccc(N2CCOCC2)cc1)Nc1ccc2nc(-c3ccco3)c(-c3ccco3)nc2c1	.	61	.	.	.	41	61
CCOC(=O)C(C)c1nn(C)c(=O)c2ccccc12 (stereo not given)	.	.	.	.	.	/	/
O=[N+]([O-])c1cccc(-c2csc(CS(=O)(=O)Cc3ccco3)n2)c1	.	.	.	.	.	/	/
CCCCNC(=O)c1onc(CSc2ccc(C(C)C)cc2)c1C(=O)O	.	/	.	/	/	/	/
COc1ccc(NC(=O)C(=O)NCCCn2ccnc2)cc1	.	.	.	.	.	/	/
CC(C)C[C@@H](CN1CCCC1CN1C(=S)NC[C@@H]1Cc1ccc(O)cc1)N1C[C@H](Cc2ccccc2)N(CC2CCCCCC2)C1=S (stereo not given in full)	.	/	.	/	/	/	/
O=C1C=C(c2ccccc2)C[C@H](c2cccs2)[C@H]1n1nnc([N+](=O)[O-])n1	.	71	.	.	.	57	60
Cc1ccc(N2C(=O)c3cccc4c([N+](=O)[O-])ccc(c34)C2=O)c2cccnc12	.	91.8	.	.	.	59.9	59.9
CCOC(=O)c1c(CCl)nc2ccccc2c1-c1ccccc1	.	.	.	.	.	/	/

Assay outcomes (PubChem BioAssay)
